# Assay results of several laboratories.
# Compare with care: the assays were run in different laboratories.
# Target: Serine/threonine-protein kinase D2 (PRKD2, Homo sapiens, UniProt Q9BZL6)
# Residues used in one study (Q9BZL6 1-878): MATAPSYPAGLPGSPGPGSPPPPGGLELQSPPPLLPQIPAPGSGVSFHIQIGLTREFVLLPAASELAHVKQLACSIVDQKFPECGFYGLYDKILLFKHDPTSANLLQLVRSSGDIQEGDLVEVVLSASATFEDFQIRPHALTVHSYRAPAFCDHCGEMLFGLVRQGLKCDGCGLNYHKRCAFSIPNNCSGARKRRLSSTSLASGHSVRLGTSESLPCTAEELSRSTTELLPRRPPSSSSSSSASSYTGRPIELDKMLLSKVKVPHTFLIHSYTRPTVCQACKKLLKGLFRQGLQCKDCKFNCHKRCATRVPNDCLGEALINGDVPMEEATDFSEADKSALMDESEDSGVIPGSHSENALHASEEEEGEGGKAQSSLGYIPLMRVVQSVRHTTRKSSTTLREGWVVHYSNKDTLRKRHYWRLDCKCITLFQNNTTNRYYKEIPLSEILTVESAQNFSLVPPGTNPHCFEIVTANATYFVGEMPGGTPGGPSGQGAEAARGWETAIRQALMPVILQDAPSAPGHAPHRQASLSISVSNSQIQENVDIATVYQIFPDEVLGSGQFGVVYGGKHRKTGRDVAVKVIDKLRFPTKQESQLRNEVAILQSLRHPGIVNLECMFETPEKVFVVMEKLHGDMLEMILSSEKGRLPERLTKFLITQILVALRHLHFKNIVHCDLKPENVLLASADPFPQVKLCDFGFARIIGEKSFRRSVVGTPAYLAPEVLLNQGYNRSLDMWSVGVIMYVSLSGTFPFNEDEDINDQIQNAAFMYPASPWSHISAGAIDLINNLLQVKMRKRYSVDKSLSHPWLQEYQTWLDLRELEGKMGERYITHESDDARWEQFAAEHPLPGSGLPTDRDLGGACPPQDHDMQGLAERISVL
SMILES,assay,conditions,remaining binding [%]
CN(c1nccc(-c2cnn3ncccc23)n1)C1CC1,binding,1 µM,99
Cc1nc(N2CC[C@@H](O)C2)ncc1-c1cc(C(F)(F)F)cc2[nH]ncc12,"binding, competition with immobilised ligand",1 µM,79
c1cncc(-c2cccc(Nc3nccc(NC4CCCCC4)n3)c2)c1,"binding, competition with immobilised ligand",10 µM,19
O=C(c1ccc(Nc2nccc(-c3cc4ccccc4s3)n2)cc1)N1CCC(N2CCCC2)CC1,"binding, competition with immobilised ligand",1 µM,48
CC1CCCN1c1nccc(-c2cnn3ncccc23)n1 (stereo not shown),binding,1 µM,85
CNCc1ccccc1-c1csc([C@@H](C)Nc2nc(C)nc3cc(OC)c(OC)cc23)c1,"cell-free assay, competition with immobilised ligand",1 µM,100
CNC(=O)[C@@H]1CC[C@@H](n2c(-c3ccc4cnccc4c3)nc3ccc(C(=O)NCc4cccc(C(N)=O)c4)cc32)C1,"binding, competition with immobilised ligand",1 µM,90
O=C(c1ccc(Nc2ncc(Cl)c(-c3ccc(Cl)s3)n2)cc1)N1CCC(N2CCCC2)CC1,"binding, competition with immobilised ligand",1 µM,8.7
CS(=O)(=O)N1CCCC(NC(=O)[C@H](CCC2CCCCC2)NC(=O)c2ccc(CNC(=O)c3cnc4ccccn34)cc2)C1 (stereo partly shown),"cell-free assay, competition with immobilised ligand",0.1 µM,100
O=C(NCC1CCOCC1)c1n[nH]cc1NC(=O)c1c(F)cccc1F,"binding, competition with immobilised ligand",1 µM,100
Cc1cnc(Nc2ccc(C(=O)N3CCC(N4CCCC4)CC3)cc2)nc1-c1cc2ccccc2s1,"binding, competition with immobilised ligand",1 µM,47
CN(CCCC(F)(F)F)c1nccc(-c2cnn3ncccc23)n1,binding,1 µM,99
O=C(Nc1cccnn1)N1CCC(=Cc2cccc(Oc3ccc(C(F)(F)F)cn3)c2)CC1,"cell-free assay, competition with immobilised ligand",1 µM,94
COc1cnc(Nc2cccc(S(N)(=O)=O)c2)nc1N1CCN(c2ccccc2)CC1,"binding, competition with immobilised ligand",1 µM,98
C[C@@H]1CCN(c2nccc(-c3cnn4ncccc34)n2)C1,binding,1 µM,83
C=CC(=O)N1CCC(C(=O)NCC(=O)N2CCN(c3nc(-c4cnc(N)nc4C(F)F)nc(N4CCOCC4)n3)CC2)CC1,"binding, competition with immobilised ligand",1 µM,100
CN(C)c1nccc(-c2cnn3ncccc23)n1,binding,1 µM,89
COc1ccc2cc(OCC3(C(=O)O)CN(C(=O)c4ccc(F)cc4)C3)ccc2c1,"cell-free assay, competition with immobilised ligand",1 µM,93
N[C@H]1CCN(c2nccc(-c3cnn4ncccc34)n2)C1,binding,1 µM,74
CCN1CCN(Cc2ccc(C(=O)Nc3ccc(C)c(Oc4ccc5c(c4)CC(=O)N5)c3)cc2C(F)(F)F)CC1,"binding, competition with immobilised ligand",1 µM,95
CN(C)c1ncc(F)c(-c2cnn3ncccc23)n1,binding,1 µM,87
Cn1cc(Cl)c2c(Oc3c(F)cc(Nc4cc(Cl)nc(N)n4)cc3F)ccnc21,"cell-free assay, competition with immobilised ligand",0.1 µM,91
